Assay results: ChEMBL document CHEMBL4823323, “Monocyclic Nitro-heteroaryl Nitrones with Dual Mechanism of Activation: Synthesis and Antileishmanial Activity” (ACS Med Chem Lett, 2021)
Activity calls are given as the source filed them. The calls are words filed in the database; no cut-off is given here.

Legend:
Leishmania amazonensis [1] = experiment: Antileishmanial activity against Leishmania amazonensis MHOM/BR/77/LTB 0016 promastigotes assessed as inhibition of parasite growth incubated for 72 hrs by resazurin dye based assay; type: functional, organism-based; conditions: MHOM/BR/77/LTB 0016, 72 h
Method in brief: (§1)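 Values are averages of three independent experiments run in triplicate ± standard error.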

Leishmania infantum [2] = experiment: Antileishmanial activity against Leishmania infantum MHOM/MA/67/ITMAP-263 promastigotes assessed as inhibition of parasite growth incubated for 72 hrs by resazurin dye based assay; type: functional, organism-based; conditions: MHOM/MA/67/ITMAP-263, 72 h; method in brief: as §1
Leishmania donovani [3] = experiment: Antileishmanial activity against wild type Leishmania donovani promastigotes incubated for 72 hrs by resazurin dye based assay; type: functional, organism-based
Method in brief: (§2)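 IC50 is the mean ± standard error of three independent experiments, each run in triplicate.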

[4] = Cytotoxicity against BALB/c mouse peritoneal macrophages assessed as reduction in cell viability incubated for 72 hrs by resazurin dye based fluorescence assay; set-up: species or system Peritoneal macrophage
Method in brief: (§3)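 CC50 values are means of three independent experiments, each in triplicate, ± standard error; selectivity index taken as macrophage CC50 divided by intracellular amastigote EC50.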

Leishmania amazonensis [5] = experiment: Antileishmanial activity against intracellular Leishmania amazonensis MHOM/BR/77/LTB 0016 amastigotes infected in BALB/c mouse peritoneal macrophage assessed as reduced parasite growth incubated for 72 hrs by PANOTIC staining based assay; type: functional, organism-based; conditions: MHOM/BR/77/LTB 0016, Peritoneal macrophage; method in brief: as §1
Leishmania infantum [6] = experiment: Antileishmanial activity against intracellular Leishmania infantum MHOM/MA/67/ITMAP-263 amastigotes infected in BALB/c mouse peritoneal macrophage assessed as reduced parasite growth incubated for 72 hrs by PANOTIC staining based assay; type: functional, organism-based; conditions: MHOM/MA/67/ITMAP-263, Peritoneal macrophage; method in brief: as §1
Leishmania donovani [7] = experiment: Antileishmanial activity against Leishmania donovani LdBOB derived from MHOM/SD/62/1 S-CL2D promastigotes overexpressing NTR1 incubated for 72 hrs by resazurin dye based assay; type: functional, organism-based; method in brief: as §2
Leishmania donovani [8] = experiment: Selectivity index, ratio of IC50 for antileishmanial activity against wild type Leishmania donovani promastigotes to IC50 for antileishmanial activity against Leishmania donovani LdBOB derived from MHOM/SD/62/1 S-CL2D promastigotes overexpressing NTR1; type: functional
Leishmania donovani [9] = experiment: Antileishmanial activity against Leishmania donovani LdBOB derived from MHOM/SD/62/1 S-CL2D promastigotes overexpressing NTR2 incubated for 72 hrs by resazurin dye based assay; type: functional, organism-based; method in brief: as §2
Leishmania donovani [10] = experiment: Selectivity index, ratio of IC50 for antileishmanial activity against wild type Leishmania donovani promastigotes to IC50 for antileishmanial activity against Leishmania donovani LdBOB derived from MHOM/SD/62/1 S-CL2D promastigotes overexpressing NTR2; type: functional
Peritoneal macrophage = experiment: Induction of ROS production in mouse peritoneal macrophages at EC50 concentration measured upto 4 hrs by H2DCFDA probe based fluorescence analysis; type: functional, cell-based; conditions: time hrs <=4
Method in brief: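 Murine peritoneal macrophages incubated 4 h with 0.5×, 1× and 2× EC50 of compounds (concentrations taken from the anti-promastigote assay); ROS quantified with H2DCFDA; means ± SD, n=3.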

Leishmania amazonensis [11] = experiment: Induction of ROS production in Leishmania amazonensis promastigotes measured by H2DCFDA probe based fluorescence analysis; type: functional; conditions: time hrs <=4
Method in brief: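 L. amazonensis promastigotes exposed to compounds at concentrations based on the anti-promastigote EC50, with ROS followed kinetically over 4 h using H2DCFDA fluorescence; means ± SD, n=3.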

[12] = Electrochemical behavior of the compound in aprotic medium assessed as redox potential using glassy carbon electrode by cyclic voltammetry analysis; type: physicochemical
[13] = Aqueous solubility of the compound at pH 7.4 measured after 24 hrs by UHPLC-HRMS analysis; type: physicochemical; conditions: buffer
[14] = Chemical stability of the compound assessed as degradation product at pH 7 measured after 240 mins; type: physicochemical; conditions: buffer, pH 7, 4 h
[15] = Chemical stability of the compound assessed as degradation product at pH 2 measured after 240 mins; type: physicochemical; conditions: buffer, pH 2, 4 h
[16] = Stability in pooled mouse plasma at pH 7.4 assessed as parent compound remaining incubated for 240 mins by LC/MS/MS analysis; type: ADME, cell-free; conditions: pH 7.4, 4 h
[17] = Metabolic stability in human liver S9 fraction assessed as drug recovery at pH 7.4 in the presence of NADPH cofactor measured upto 60 mins by LC/MS/MS analysis; type: ADME, subcellular; conditions: s9, pH 7.4, 1 h
Leishmania infantum [18] = experiment: (§4) Antileishmanial activity in Leishmania infantum promastigotes intraperitoneally infected in BALB/c mouse assessed as reduced parasite load in spleen at 50 mg/kg, po twice a day followed by omeprazole administration 1 hr prior to test compound administration for 5 consecutive days relative to control; type: functional; set-up: scale not given: the % may be the effect or the level left; conditions: time 5 day
Method in brief: (§5)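 BALB/c mice (n=5) infected intraperitoneally with 1 × 10^8 L. infantum promastigotes; treatment began seven days post-infection. Oral omeprazole 10mg given 1 h before each oral dose of test compound (25, 50, 100 mg/kg) every 12 h for five consecutive days. Controls received vehicle or miltefosine 22mg/kg twice daily. Spleen and liver parasite load estimated by limiting dilution.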

Leishmania infantum [19] = experiment: as §4, with “100” for “50”; type: functional; set-up: scale not given: the % may be the effect or the level left; conditions: time 5 day; method in brief: as §5
Leishmania infantum [20] = experiment: as §4, with “liver” for “spleen”, “25 to 100” for “50”; type: functional; set-up: scale not given: the % may be the effect or the level left; conditions: dose 25-100 mg/kg, time 5 day; method in brief: as §5
[21] = (§6) Selectivity index, ratio of CC50 for cytotoxicity against BALB/c mouse peritoneal macrophages assessed as reduction in cell viability incubated for 72 hrs by resazurin dye based fluorescence assay to IC50 for antileishmanial activity against intracellular Leishmania amazonensis MHOM/BR/77/LTB 0016 amastigotes infected in BALB/c mouse peritoneal macrophage; type: toxicity; conditions: read-out: Selectivity Index; method in brief: as §3
[22] = as §6, with “infantum MHOM/MA/67/ITMAP-263” for “amazonensis MHOM/BR/77/LTB 0016”; type: toxicity; conditions: read-out: Selectivity Index; method in brief: as §3

SMILES | IC50 (Leishmania amazonensis [1]) | IC50 (Leishmania infantum [2]) | IC50 (Leishmania donovani [3]) | CC50 at 72 h [4] | IC50 (Leishmania amazonensis [5]) | IC50 (Leishmania donovani [7]) | Ratio IC50 (Leishmania donovani [8]) | IC50 (Leishmania donovani [9]) | Ratio IC50 (Leishmania donovani [10]) | Activity [12] | selectivity ratio at 72 h [21] | other results
O=Cc1cccs1 [2-THIOPHENENECARBOXALDEHYDE] | > 100000 nM | > 100000 nM | – | – | – | – | – | – | – | – | – | –
C/[N+]([O-])=C/c1ccc([N+](=O)[O-])o1 | 9370 nM | 880 nM | 1160 nM | 49900 nM | 1070 nM | 30 nM | 38 | 190 nM | 6.1 | -0.62 V | 47 | IC50 (Leishmania infantum [6]): 170 nM; Activity (Peritoneal macrophage): inactive; Activity (Leishmania amazonensis [11]): inactive; solubility at 24 h [13]: > 10 µM; Drug degradation [14]: > 25%; Drug degradation [15]: 40%; Stabilty [16]: Stable; Stabilty [17]: Stable; Activity (Leishmania infantum [18]): 76.6%; Activity (Leishmania infantum [19]): 95%; Activity (Leishmania infantum [20]): >75%; selectivity ratio at 72 h [22]: 295
C/[N+]([O-])=C/c1cccs1 | > 100000 nM | > 100000 nM | – | > 100000 nM | – | – | – | – | – | – | – | –
O=Cc1ccc([N+](=O)[O-])s1 | 5110 nM | 1390 nM | – | 6250 nM | > 11500 nM | – | – | – | – | – | < 0.5 | –
CC(C)(C)/[N+]([O-])=C/c1ccc([N+](=O)[O-])s1 | 11300 nM | 13300 nM | 4550 nM | 29800 nM | – | 270 nM | 17 | 310 nM | 18 | -0.64 V | – | Activity (Peritoneal macrophage): inactive; Activity (Leishmania amazonensis [11]): inactive
CCCCCCCCCCCCCCCCOP(=O)([O-])OCC[N+](C)(C)C [MILTEFOSINE] | 7010 nM | 9810 nM | – | 96500 nM | 3400 nM | – | – | – | – | – | 28 | IC50 (Leishmania infantum [6]): 500 nM; selectivity ratio at 72 h [22]: 193
O=[N+]([O-])c1ccc(/C=[N+](\[O-])Cc2ccccc2)s1 | 1500 nM | 1510 nM | 410 nM | 18500 nM | 5420 nM | 300 nM | 1.3 | 760 nM | 0.53 | – | 3.4 | IC50 (Leishmania infantum [6]): 7180 nM; selectivity ratio at 72 h [22]: 2.6
CC1CS(=O)(=O)CCN1/N=C/c1ccc([N+](=O)[O-])o1 (configuration not stated) [NIFURTIMOX] | – | – | 1890 nM | – | – | 110 nM | 17 | – | – | – | – | –
O=[N+]([O-])c1ccc(/C=[N+](\[O-])Cc2ccccc2)o1 | 210 nM | 220 nM | 990 nM | 31900 nM | 2040 nM | 1220 nM | 0.81 | 1330 nM | 0.74 | – | 15.6 | IC50 (Leishmania infantum [6]): 4490 nM; selectivity ratio at 72 h [22]: 5.7
O=Cc1ccc([N+](=O)[O-])cc1 | > 100000 nM | > 100000 nM | – | – | – | – | – | – | – | -0.58 V | – | –
CC(C)(C)/[N+]([O-])=C/c1ccc([N+](=O)[O-])o1 | 1990 nM | 360 nM | 870 nM | 108000 nM | 2760 nM | 50 nM | 17 | 40 nM | 21 | -0.67 V | 39 | IC50 (Leishmania infantum [6]): 19 nM; Activity (Peritoneal macrophage): inactive; Activity (Leishmania amazonensis [11]): inactive; selectivity ratio at 72 h [22]: 5670
C/[N+]([O-])=C\c1ccc([N+](=O)[O-])cc1 | > 100000 nM | > 100000 nM | – | > 100000 nM | – | – | – | – | – | -0.68 V | – | –
C[C@]1(COc2ccc(N3CCC(Oc4ccc(OC(F)(F)F)cc4)CC3)cc2)Cn2cc([N+](=O)[O-])nc2O1 [DELAMANID] | – | – | 1.5 nM | – | – | – | – | 0.12 nM | 12.5 | – | – | –
C/[N+]([O-])=C/c1ccco1 | > 100000 nM | > 100000 nM | – | > 100000 nM | – | – | – | – | – | – | – | –
O=Cc1ccco1 [FURFURAL] | > 100000 nM | > 100000 nM | – | – | – | – | – | – | – | – | – | –
O=Cc1ccc([N+](=O)[O-])o1 | 25200 nM | 25700 nM | – | 27800 nM | > 57900 nM | – | – | – | – | -0.38 V | < 0.5 | –
C/[N+]([O-])=C/c1ccc([N+](=O)[O-])s1 | 9720 nM | 3450 nM | 1120 nM | 24200 nM | 3810 nM | 240 nM | 4.6 | 250 nM | 4.5 | -0.61 V | 6 | Activity (Peritoneal macrophage): inactive; Activity (Leishmania amazonensis [11]): inactive
